What was measured:
[1] = Inhibition of PI3K/mTOR in human U2OS cells assessed as inhibition of AKT1 phosphorylation at Ser473 residue by C-ELISA; format: cell-based
In short: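 U2OS osteosarcoma cells grown in 0.1% FBS and serum-stimulated. Endogenous phospho-AKT1 Ser473 quantified by cell-based ELISA with chemiluminescent substrate. Signal plotted against inhibitor concentration and fitted to a sigmoid dose-response curve.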

[2] = target: Phosphatidylinositol 4,5-bisphosphate 3-kinase catalytic subunit gamma isoform (Homo sapiens, UniProt P48736); experiment: Inhibition of human p110gamma using PIP2 as substrate in presence of ATP measured by HTRF assay
Chain of Phosphatidylinositol 4,5-bisphosphate 3-kinase catalytic subunit gamma isoform (P48736 whole entry, canonical isoform): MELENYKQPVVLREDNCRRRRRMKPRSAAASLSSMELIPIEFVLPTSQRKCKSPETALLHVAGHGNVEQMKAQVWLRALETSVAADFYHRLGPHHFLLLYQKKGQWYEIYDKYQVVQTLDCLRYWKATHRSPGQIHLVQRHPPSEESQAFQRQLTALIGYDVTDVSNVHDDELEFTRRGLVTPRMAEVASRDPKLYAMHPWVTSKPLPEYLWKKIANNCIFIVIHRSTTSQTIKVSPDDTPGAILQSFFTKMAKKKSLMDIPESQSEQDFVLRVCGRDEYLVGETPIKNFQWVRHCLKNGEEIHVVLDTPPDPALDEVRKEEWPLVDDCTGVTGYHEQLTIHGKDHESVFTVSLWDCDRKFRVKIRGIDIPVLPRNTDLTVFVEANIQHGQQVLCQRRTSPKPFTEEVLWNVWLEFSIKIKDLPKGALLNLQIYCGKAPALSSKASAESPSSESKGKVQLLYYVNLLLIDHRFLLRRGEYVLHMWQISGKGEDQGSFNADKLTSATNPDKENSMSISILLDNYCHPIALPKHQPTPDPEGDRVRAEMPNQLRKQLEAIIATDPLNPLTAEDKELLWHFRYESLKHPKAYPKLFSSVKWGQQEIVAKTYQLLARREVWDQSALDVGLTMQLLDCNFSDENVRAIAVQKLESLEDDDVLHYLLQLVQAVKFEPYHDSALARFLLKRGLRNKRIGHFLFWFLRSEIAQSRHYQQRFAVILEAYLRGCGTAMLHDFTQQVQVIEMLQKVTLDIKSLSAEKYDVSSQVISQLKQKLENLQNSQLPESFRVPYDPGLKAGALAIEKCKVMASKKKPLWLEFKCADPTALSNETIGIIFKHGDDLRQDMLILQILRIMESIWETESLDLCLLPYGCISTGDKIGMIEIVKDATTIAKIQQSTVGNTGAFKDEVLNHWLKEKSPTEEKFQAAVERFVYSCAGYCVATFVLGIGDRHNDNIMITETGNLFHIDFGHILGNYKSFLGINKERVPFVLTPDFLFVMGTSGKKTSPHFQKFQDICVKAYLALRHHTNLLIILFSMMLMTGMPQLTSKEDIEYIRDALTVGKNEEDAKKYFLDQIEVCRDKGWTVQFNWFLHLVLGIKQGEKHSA
In short: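 HTRF PI3-kinase assay with PIP2 at 10 µM. Enzyme and ATP levels (ATP at 50× KM): p110α/p85α 100 pM with 200 µM ATP; p110δ/p85α 100 pM with 200 µM ATP; p110β/p85α 500 pM with 250 µM ATP; p110γ 4 nM with 100 µM ATP. Activity normalized to no-compound control, variable-slope sigmoidal fit. Two independent experiments in duplicate.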

[3] = Inhibition of PI3K/mTOR in human MCF7 cells assessed as reduction of AKT phosphorylation at Ser473 residue measured after 3 hrs by western blot assay; format: cell-based; conditions: MCF7, 3 h
In short: (§1)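 MCF7 cells treated for 3 h across a dose range, washed and lysed with phosphatase and protease inhibitors. Lysates run on 10% SDS-PAGE and blotted, antibodies incubated overnight at 4 °C.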

[4] = Inhibition of PI3K/mTOR in human MCF7 cells assessed as reduction of AKT phosphorylation at Thr308 residue measured after 3 hrs by western blot assay; format: cell-based; conditions: MCF7, 3 h; in short: as §1
[5] = Inhibition of PI3K/mTOR in human MCF7 cells assessed as reduction of P70S6K phosphorylation at Thr389 residue measured after 3 hrs by western blot assay; format: cell-based; conditions: MCF7, 3 h; in short: as §1
[6] = Inhibition of PI3K/mTOR in human MCF7 cells assessed as reduction of S6 phosphorylation at Ser235/236 residue measured after 3 hrs by western blot assay; format: cell-based; conditions: MCF7, 3 h; in short: as §1
HT-29 = experiment: Growth inhibition of human HT-29 cells harboring mutated p110alpha measured after 72 hrs by Cell titre Glo-luminiscence cell viability assay; format: functional
In short: (§2)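 Cells harvested just before confluency and seeded at 4,000 cells/well, then left 24 h before dosing. Serial dilutions from 10 mM DMSO stocks, final DMSO ≤0.5%, each concentration in duplicate.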

NCI-H1975 = experiment: Growth inhibition of human NCI-H1975 cells harboring mutated p110alpha measured after 72 hrs by Cell titre Glo-luminiscence cell viability assay; format: functional; in short: as §2
PC-3 = experiment: Growth inhibition of human PC-3 cells harboring PTEN inactivation measured after 72 hrs by Cell titre Glo-luminiscence cell viability assay; format: functional; in short: as §2
DU-145 = experiment: Growth inhibition of human DU-145 cells harboring wild type p110alpha and PTEN measured after 72 hrs by Cell titre Glo-luminiscence cell viability assay; format: functional; in short: as §2
A549 = experiment: Growth inhibition of human A549 cells harboring wild type p110alpha and PTEN measured after 72 hrs by Cell titre Glo-luminiscence cell viability assay; format: functional; in short: as §2
[7] = target: Phosphatidylinositol 4,5-bisphosphate 3-kinase catalytic subunit alpha isoform (Homo sapiens, UniProt P42336); experiment: Inhibition of human full length p110alpha (1 to 1068 residues) expressed in baculovirus-infected Sf21 cells by ADP-Hunter Plus assay
Chain of Phosphatidylinositol 4,5-bisphosphate 3-kinase catalytic subunit alpha isoform (P42336 whole entry, the tested form may be a part, canonical isoform): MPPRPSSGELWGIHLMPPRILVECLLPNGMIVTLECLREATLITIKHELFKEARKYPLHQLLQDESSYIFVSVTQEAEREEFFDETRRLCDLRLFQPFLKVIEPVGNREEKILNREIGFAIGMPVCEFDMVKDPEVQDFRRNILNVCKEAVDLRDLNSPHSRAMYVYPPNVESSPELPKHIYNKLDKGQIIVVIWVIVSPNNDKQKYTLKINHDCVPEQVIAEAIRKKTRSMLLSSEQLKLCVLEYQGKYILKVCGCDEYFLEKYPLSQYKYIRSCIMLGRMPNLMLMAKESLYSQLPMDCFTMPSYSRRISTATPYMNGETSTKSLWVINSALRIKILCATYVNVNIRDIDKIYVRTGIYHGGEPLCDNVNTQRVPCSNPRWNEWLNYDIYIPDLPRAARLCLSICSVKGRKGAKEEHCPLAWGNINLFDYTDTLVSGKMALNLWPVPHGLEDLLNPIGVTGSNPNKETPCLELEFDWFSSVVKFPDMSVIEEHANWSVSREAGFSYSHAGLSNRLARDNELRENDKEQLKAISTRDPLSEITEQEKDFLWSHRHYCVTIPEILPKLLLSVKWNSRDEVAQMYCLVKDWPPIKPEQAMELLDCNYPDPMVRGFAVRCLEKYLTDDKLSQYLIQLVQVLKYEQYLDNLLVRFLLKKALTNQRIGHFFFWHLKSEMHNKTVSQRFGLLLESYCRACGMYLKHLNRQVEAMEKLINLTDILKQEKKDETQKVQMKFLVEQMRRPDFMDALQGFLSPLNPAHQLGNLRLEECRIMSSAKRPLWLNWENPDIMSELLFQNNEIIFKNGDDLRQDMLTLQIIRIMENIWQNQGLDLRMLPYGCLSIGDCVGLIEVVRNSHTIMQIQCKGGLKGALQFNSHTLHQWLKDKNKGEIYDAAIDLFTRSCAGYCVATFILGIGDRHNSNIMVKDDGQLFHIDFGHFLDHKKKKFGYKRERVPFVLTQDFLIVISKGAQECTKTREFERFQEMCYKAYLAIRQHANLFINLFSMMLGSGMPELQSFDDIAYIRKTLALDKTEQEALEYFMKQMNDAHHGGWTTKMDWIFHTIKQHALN

[8] = target: Serine/threonine-protein kinase mTOR (Homo sapiens, UniProt P42345); experiment: Inhibition of recombinant human GST tagged mTOR (1360 to 2549 residues) expressed in baculovirus expression system measured by LanthaScreen assay
In short: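 mTOR inhibition measured by LanthaScreen assay; IC50 values average two independent experiments.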

Homo sapiens = species on record: Homo sapiens; experiment: Selectivity ratio of IC50 for recombinant human GST tagged mTOR (1360 to 2549 residues) expressed in baculovirus expression system to IC50 for human full length p110alpha (1 to 1068 residues) expressed in baculovirus-infected Sf21 cells
In short: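 mTOR activity measured by LanthaScreen assay. PI3K-α activity measured by ADP Hunter Plus (ADP accumulation, fluorescence ex 544/em 580 nm), normalized to no-compound control and fitted to a sigmoid dose-response curve. IC50s are the average of two independent experiments. Ratio is mTOR IC50 over PI3K-α IC50.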

[9] = AUC (infinity) in BALB/c mouse at 5 mg/kg, iv measured for 8 hrs; format: ADME, organism-based; parameters: route intravenous, dose 5 mg/kg, time 8 hrs; conditions: in vivo
In short: (§3)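 BALB/c mice dosed I.V. or P.O. at the stated dose; plasma levels followed for 8 h. Parameters from noncompartmental analysis: AUC (h.ng/ml), T1/2 (h), Cl (L/h/Kg), Vd (L/Kg), Cmax (ng/ml), Tmax (h).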

[10] = Metabolic stability in human liver microsomes assessed as parent compound remaining in presence of NADPH regenerating system at 0.5 uM measured after 15 mins by LC-MS/MS analysis; format: ADME, Microsome; conditions: read-out: Stabilty
In short: (§4)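 Human, mouse or rat liver microsomes at 0.5 mg/ml protein with compound at 0.5 µM and NADPH-regenerating system, 37 °C with shaking. Control wells contain 0.1 M potassium phosphate instead of the regenerating system. Reaction stopped with acetonitrile/0.1% formic acid, centrifuged, supernatant analyzed by LC-MS/MS. Result is percent parent compound remaining.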

[11] = Metabolic stability in mouse liver microsomes assessed as parent compound remaining in presence of NADPH regenerating system at 0.5 uM measured after 15 mins by LC-MS/MS analysis; format: ADME, Microsome; conditions: read-out: Stabilty; in short: as §4
[12] = Metabolic stability in rat liver microsomes assessed as parent compound remaining in presence of NADPH regenerating system at 0.5 uM measured after 15 mins by LC-MS/MS analysis; format: ADME, Microsome; conditions: read-out: Stabilty; in short: as §4
Cytochrome P450 1A2 = target: T1, Cytochrome P450 1A2 (Homo sapiens, UniProt P05177); experiment: Inhibition of CYP1A2 (unknown origin) using Luciferin-ME as substrate at 10 uM preincubated with enzyme and substrate for 5 mins followed by addition of NADPH regeneration system and measured after 60 mins by luminescence method; format: ADME
T1 sequence (P05177 whole entry): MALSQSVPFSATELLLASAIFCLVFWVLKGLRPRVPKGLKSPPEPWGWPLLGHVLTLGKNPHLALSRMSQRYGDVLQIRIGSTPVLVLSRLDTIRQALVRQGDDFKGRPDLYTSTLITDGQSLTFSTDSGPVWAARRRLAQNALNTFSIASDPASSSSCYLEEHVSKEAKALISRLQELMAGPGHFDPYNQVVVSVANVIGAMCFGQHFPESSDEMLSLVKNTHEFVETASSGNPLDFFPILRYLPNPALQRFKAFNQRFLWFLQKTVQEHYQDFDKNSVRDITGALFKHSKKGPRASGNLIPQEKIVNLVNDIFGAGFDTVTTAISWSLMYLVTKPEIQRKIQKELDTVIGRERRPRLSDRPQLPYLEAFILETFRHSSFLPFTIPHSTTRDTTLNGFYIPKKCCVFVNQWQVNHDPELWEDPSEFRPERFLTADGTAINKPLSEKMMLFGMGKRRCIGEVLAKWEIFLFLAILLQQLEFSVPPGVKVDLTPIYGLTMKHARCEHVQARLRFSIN
In short: (§5)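 P450-Glo luminescence assays with these substrates: Luciferin-ME (CYP1A2), Luciferin-PPXE (CYP3A4), Luciferin-H (CYP2C9), LuciferinH-EG (CYP2C19), Luciferin-ME-EG (CYP2D6). Compounds run in 1/3 serial dilutions from 10 µM in 0.5% DMSO with enzyme and substrate. After 5 min preincubation, NADPH regeneration reagent added; 60 min at 37 °C, then detection reagent for 30 min. Background subtracted.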

Cytochrome P450 3A4 = Cytochrome P450 3A4 (Homo sapiens, UniProt P08684); experiment: Inhibition of CYP3A4 (unknown origin) using Luciferin-PPXE as substrate at 10 uM preincubated with enzyme and substrate for 5 mins followed by addition of NADPH regeneration system and measured after 60 mins by luminescence method; format: ADME; in short: as §5
Chain of Cytochrome P450 3A4 (P08684 whole entry): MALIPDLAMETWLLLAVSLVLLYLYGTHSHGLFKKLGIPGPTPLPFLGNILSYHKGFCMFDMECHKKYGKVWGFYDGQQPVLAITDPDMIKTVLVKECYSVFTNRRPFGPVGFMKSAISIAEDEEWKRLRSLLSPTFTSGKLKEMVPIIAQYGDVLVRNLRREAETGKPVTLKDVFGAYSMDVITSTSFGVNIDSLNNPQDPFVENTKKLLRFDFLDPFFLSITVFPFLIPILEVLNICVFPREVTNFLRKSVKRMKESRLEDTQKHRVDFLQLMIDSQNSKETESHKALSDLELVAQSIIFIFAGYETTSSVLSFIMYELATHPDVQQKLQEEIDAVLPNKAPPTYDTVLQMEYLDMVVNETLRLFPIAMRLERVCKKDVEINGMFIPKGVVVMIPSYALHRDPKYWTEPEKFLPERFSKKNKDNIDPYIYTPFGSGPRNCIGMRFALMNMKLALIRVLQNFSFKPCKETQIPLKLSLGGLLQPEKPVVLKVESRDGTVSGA

Cytochrome P450 2C9 = Cytochrome P450 2C9 (Homo sapiens, UniProt P11712); experiment: Inhibition of CYP2C9 (unknown origin) using Luciferin-H as substrate at 10 uM preincubated with enzyme and substrate for 5 mins followed by addition of NADPH regeneration system and measured after 60 mins by luminescence method; format: ADME; in short: as §5
Chain of Cytochrome P450 2C9 (P11712 whole entry): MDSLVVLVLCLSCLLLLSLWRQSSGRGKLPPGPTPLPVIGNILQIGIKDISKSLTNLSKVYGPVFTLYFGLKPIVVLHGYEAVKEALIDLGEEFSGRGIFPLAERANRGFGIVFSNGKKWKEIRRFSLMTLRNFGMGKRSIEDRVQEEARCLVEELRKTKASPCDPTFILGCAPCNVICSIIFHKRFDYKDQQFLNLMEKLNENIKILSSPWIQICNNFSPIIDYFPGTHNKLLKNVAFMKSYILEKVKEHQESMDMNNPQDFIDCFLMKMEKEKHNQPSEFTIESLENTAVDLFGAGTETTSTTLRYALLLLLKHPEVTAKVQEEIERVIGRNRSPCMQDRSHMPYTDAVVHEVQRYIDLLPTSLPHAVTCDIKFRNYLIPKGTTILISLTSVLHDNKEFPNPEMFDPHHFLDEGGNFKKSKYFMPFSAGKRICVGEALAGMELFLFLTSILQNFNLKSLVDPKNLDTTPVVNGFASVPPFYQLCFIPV

Cytochrome P450 2C19 = Cytochrome P450 2C19 (Homo sapiens, UniProt P33261); experiment: Inhibition of CYP2C19 (unknown origin) using LuciferinH-EG as substrate at 10 uM preincubated with enzyme and substrate for 5 mins followed by addition of NADPH regeneration system and measured after 60 mins by luminescence method; format: ADME; in short: as §5
Cytochrome P450 2D6 = Cytochrome P450 2D6 (Homo sapiens, UniProt P10635); experiment: Inhibition of CYP2D6 (unknown origin) using Luciferin-ME-EG as substrate at 10 uM preincubated with enzyme and substrate for 5 mins followed by addition of NADPH regeneration system and measured after 60 mins by luminescence method; format: ADME; in short: as §5
Chain of Cytochrome P450 2D6 (P10635 whole entry): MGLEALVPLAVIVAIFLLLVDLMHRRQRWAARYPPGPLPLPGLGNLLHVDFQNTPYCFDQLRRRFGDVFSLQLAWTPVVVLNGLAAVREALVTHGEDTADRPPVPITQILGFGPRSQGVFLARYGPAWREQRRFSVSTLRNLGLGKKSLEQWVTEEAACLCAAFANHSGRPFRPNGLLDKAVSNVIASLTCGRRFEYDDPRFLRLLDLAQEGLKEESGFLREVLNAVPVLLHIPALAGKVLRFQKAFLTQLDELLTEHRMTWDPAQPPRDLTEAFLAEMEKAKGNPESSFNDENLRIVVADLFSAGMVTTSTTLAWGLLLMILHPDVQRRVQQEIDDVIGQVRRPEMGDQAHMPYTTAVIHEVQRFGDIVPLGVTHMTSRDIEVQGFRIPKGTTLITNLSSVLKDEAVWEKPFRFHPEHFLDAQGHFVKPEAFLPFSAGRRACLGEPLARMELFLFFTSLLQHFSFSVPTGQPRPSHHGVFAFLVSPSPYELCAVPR

[13] = Half life in BALB/c mouse at 5 mg/kg, iv measured for 8 hrs; format: ADME, organism-based; conditions: in vivo; in short: as §3
[14] = Clearance in BALB/c mouse at 5 mg/kg, iv measured for 8 hrs; format: ADME, organism-based; conditions: in vivo; in short: as §3
[15] = Volume of distribution in BALB/c mouse at 5 mg/kg, iv measured for 8 hrs; format: ADME, organism-based; conditions: in vivo
In short: (§6)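 Dosing in BALB-C mice intravenously or orally, with plasma sampled over 8 h. Parameters (AUC, T1/2, Cl, Vd, Cmax, Tmax) come from a noncompartmental model. Units: AUC h.ng/ml, Vd L/Kg, Cmax ng/ml, Tmax h.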

[16] = Cmax in BALB/c mouse at 10 mg/kg, po measured for 8 hrs; format: ADME, organism-based; parameters: route oral, dose 10 mg/kg, time 8 hrs; conditions: in vivo; in short: as §3
[17] = Tmax in BALB/c mouse at 10 mg/kg, po measured for 8 hrs; format: ADME, organism-based; conditions: in vivo; in short: as §6
[18] = Half life in BALB/c mouse at 10 mg/kg, po measured for 8 hrs; format: ADME, organism-based; conditions: in vivo; in short: as §3
[19] = AUC(infinity) in BALB/c mouse at 10 mg/kg, po measured for 8 hrs; format: ADME, organism-based; parameters: route oral, time 8 hrs, dose 10 mg/kg; conditions: in vivo; in short: as §3
[20] = Oral bioavailability in BALB/c mouse at 10 mg/kg measured for 8 hrs; format: ADME, organism-based; conditions: in vivo; in short: as §3
[21] = Plasma concentration in BALB/c mouse at 10 mg/kg, po measured for 8 hrs; format: ADME, organism-based; in short: as §6
[22] = target: Voltage-gated inwardly rectifying potassium channel KCNH2 (Homo sapiens, UniProt Q12809); experiment: Inhibition of human ERG by fluorescence polarization assay
Chain of Voltage-gated inwardly rectifying potassium channel KCNH2 (Q12809 whole entry): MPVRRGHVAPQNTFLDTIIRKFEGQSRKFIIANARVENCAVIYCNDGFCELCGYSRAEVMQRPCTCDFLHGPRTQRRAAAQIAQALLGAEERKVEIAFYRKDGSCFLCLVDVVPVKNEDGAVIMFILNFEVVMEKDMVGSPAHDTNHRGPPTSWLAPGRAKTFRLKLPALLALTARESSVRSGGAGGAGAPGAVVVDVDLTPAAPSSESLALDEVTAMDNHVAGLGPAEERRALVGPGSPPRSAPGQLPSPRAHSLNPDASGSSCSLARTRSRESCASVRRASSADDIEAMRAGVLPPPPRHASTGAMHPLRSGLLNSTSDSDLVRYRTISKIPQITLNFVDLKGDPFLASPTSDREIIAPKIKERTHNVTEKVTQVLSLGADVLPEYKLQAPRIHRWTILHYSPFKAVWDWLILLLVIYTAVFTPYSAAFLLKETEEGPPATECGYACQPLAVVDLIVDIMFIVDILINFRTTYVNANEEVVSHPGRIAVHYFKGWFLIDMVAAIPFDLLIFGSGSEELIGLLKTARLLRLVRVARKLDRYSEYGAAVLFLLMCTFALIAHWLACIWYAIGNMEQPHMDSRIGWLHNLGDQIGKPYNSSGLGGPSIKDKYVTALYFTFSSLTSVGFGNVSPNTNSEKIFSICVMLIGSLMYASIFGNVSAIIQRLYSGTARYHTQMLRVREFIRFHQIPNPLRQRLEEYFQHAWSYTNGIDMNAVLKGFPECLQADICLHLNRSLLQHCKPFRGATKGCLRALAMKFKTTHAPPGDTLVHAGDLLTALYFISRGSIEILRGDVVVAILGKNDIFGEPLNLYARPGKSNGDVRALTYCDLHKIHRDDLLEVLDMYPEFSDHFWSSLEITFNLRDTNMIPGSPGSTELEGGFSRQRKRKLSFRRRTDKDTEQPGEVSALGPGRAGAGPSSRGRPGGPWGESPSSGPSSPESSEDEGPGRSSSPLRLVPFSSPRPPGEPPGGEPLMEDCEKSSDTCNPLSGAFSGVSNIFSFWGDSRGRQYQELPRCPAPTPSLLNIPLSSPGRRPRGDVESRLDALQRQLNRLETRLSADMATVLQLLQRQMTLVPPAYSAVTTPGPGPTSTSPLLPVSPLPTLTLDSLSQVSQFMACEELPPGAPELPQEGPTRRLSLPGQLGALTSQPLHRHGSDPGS
In short: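 Predictor h-ERG membrane preparations (sonicated) incubated with test compound dilutions and fluorescent tracer (working 4X tracer at 4 nM) at room temperature for ≥1 h. Read-out by fluorescence polarization, ex 530/25, em 590/35.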

Compound: COc1ncc(-c2ccc3nccc(-c4ccnnc4)c3c2)cc1NS(=O)(=O)c1ccc(F)cc1F [OMIPALISIB]
- EC50 [1]: 0.6 nM
- Ki [2]: 0.51 nM
- EC50 [3]: 0.65 nM
- EC50 [4]: 0.21 nM
- EC50 [5]: 0.68 nM
- EC50 [6]: 0.87 nM
- GI50 (HT-29): 19.9 nM
- GI50 (NCI-H1975): 14.4 nM
- GI50 (PC-3): 197 nM
- GI50 (DU-145): 16.3 nM
- GI50 (A549): 26.6 nM

Compound: COc1ncc2cc1NS(=O)(=O)c1cc(c(F)cc1F)C(=O)NCc1cncc(c1)-c1ccnc3ccc-2cc13
- IC50 [7]: 0.8 nM
- IC50 [8]: 22.3 nM
- Ratio IC50 (Homo sapiens): 27.8
- EC50 [1]: 10.7 nM
- AUC(0-inf) [9]: 9470 ng·h/mL
- remaining at 0.25 h, 0.5 µM [10]: 89%
- remaining at 0.25 h, 0.5 µM [11]: 88%
- remaining at 0.25 h, 0.5 µM [12]: 97%
- IC50 (Cytochrome P450 1A2): > 30000 nM
- IC50 (Cytochrome P450 3A4): > 30000 nM
- IC50 (Cytochrome P450 2C9): 8300 nM
- IC50 (Cytochrome P450 2C19): > 30000 nM
- IC50 (Cytochrome P450 2D6): > 30000 nM
- half-life [13]: 34.2 min
- clearance [14]: 8.83 mL/min/kg
- Vd [15]: 0.28 L/kg
- Cmax [16]: 3390 ng/mL
- Tmax [17]: 15 min
- half-life [18]: 167 min
- AUC(0-inf) [19]: 7680 ng·h/mL
- bioavailability [20]: 40.6%
- concentration at 8 h [21]: 264 ng/mL
- IC50 [22]: > 30000 nM

Source: ChEMBL document CHEMBL4819017 (Eur J Med Chem, 2021)
